Data from ChEMBL document CHEMBL2203076, “Kandenols A-E, eudesmenes from an endophytic Streptomyces sp. of the mangrove tree Kandelia candel” (2012).
Converted amounts (≈) assume the structure as drawn.

Tests used:
Type in all cases: functional
Bacillus subtilis = assay: Antimicrobial activity against Bacillus subtilis ATCC 6633 by broth microdilution method
Mycolicibacterium vaccae = assay: Antimicrobial activity against Mycobacterium vaccae ATCC IMET 10670 by broth microdilution method
Enterococcus faecalis = assay: Antimicrobial activity against vancomycin-resistant Enterococcus faecalis 1528 R10 by broth microdilution method
Method in brief: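 MIC read-out by standard broth microdilution against E. faecalis 1528 R10, run in the same panel as Bacillus subtilis ATCC 6633 and Mycobacterium vaccae IMET 10670.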

Compound	MIC (Bacillus subtilis)	MIC (Mycolicibacterium vaccae)	MIC (Enterococcus faecalis)
CC1=CC(=O)C[C@]2(C)C[C@@H](O)[C@H](C(C)(C)O)C[C@@H]12 (relative stereo) [KANDENOL A]	50 µg/mL (≈ 198 µM)	12.5 µg/mL (≈ 49.5 µM)	> 100 µg/mL
CC1=CC(=O)C[C@]2(C)C[C@@H](O)[C@H](C(C)(C)O)C[C@@]12O (relative stereo) [KANDENOL B]	50 µg/mL (≈ 186 µM)	12.5 µg/mL (≈ 46.6 µM)	> 100 µg/mL
O=C(O)c1cn(C2CC2)c2cc(N3CCNCC3)c(F)cc2c1=O [CIPROFLOXACIN]	< 0.05 µg/mL	0.1 µg/mL (≈ 0.302 µM)	0.78 µg/mL (≈ 2.35 µM)
CC1=CC(=O)C[C@]2(C)C[C@@H](O)[C@H](C(C)(C)O)C[C@@]12OO [KANDENOL C]	> 100 µg/mL	12.5 µg/mL (≈ 44 µM)	> 100 µg/mL
CC1=CC(=O)C[C@]2(C)CC[C@H](C(C)(C)O)C[C@@]12OO [KANDENOL D]	50 µg/mL (≈ 186 µM)	25 µg/mL (≈ 93.2 µM)	> 100 µg/mL
CC1=CC(=O)C[C@]2(C)C[C@@H](O)[C@@H]3C[C@@]12OC3(C)C [KANDENOL E]	50 µg/mL (≈ 200 µM)	12.5 µg/mL (≈ 49.9 µM)	> 100 µg/mL
